ABCB1 block: ABCB1 efflux pump inhibitors, primary screen, cell-based, multiplex, flow cytometry, ABCG2 counter-screen; inhibition, % at 6.6 µM; ATP-dependent translocase ABCB1 (Homo sapiens), P08183; CCRF-Adr cells, JC-1 efflux; 0.067% of 190,000 active; AID 1326, 2008; in the data active means inhibition above about 40%;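 further: 0% = vehicle and 100% = reference inhibitor; higher value means more JC-1 retained so stronger ABCB1 efflux block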
ABCG2 inh: ABCG2 efflux pump inhibitors, primary screen, multiplex with ABCB1, IgMXP3 cells, flow cytometry. Broad substrate specificity ATP-binding cassette transporter ABCG2 (Homo sapiens), Q9UNQ0. JC-1 efflux. inhibition, % at 6.6 µM. 0.1% of 190,000 active;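 active means inhibition above 80%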;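 further: 0% = DMSO and 100% = nicardipine control wells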
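Assay system – ABCG2 IgMXP3 and barcoded ABCB1 CCRF-Adr cell mix · Input – 3 million cells/mL in well · Reagent – JC-1 fluorescent substrate · Compound – single test compound dose, 6.6 µM final · Timing – 10 min exposure at 25 °C with rotation, no wash · Detection – flow cytometry of retained JC-1 fluorescence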
Diaphorase inh: diaphorase inhibitors and chemical oxidizers, primary screen, counter-screen for diaphorase-coupled primary assays, biochemical, uHTS, resorufin fluorescence; diaphorase resazurin-to-resorufin fluorescence, NADH, 16 min; bacterial (C. kluyveri) enzyme, not human; inhibition, % at 20 µM; 0.69% of 190,000 active; AID 1217, 2008;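 active means primary screen inhibition at 20 µM above a set limit, cut at about 50% in these data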;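 further: plate controls were DMSO with full reaction for no effect and wells lacking NADH for full effect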
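Test system: diaphorase enzyme from Clostridium kluyveri; amount: diaphorase at 0.14 U/mL in enzyme working solution; detection: fluorescence of resorufin formed from resazurin, Ex 544/Em 590 nm; times: reaction incubation of 16 min at room temperature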
HMGR II inh: inhibitors of E. faecalis class II HMGR, primary screen, biochemical, Enterococcus faecalis; HMG-CoA reductase (Enterococcus faecalis, mvaE); purified E. faecalis HMGR, NADPH absorbance 340 nm kinetic; inhibition, % at 10 µM; 0.41% of 190,000 active; AID 1066, 2008;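 active means inhibition above a set limit, the median over all tested compounds plus 3 SD, cut at about 9.5% in these data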;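 further: enzyme runs in reverse so mevalonate oxidation gives rising NADPH absorbance; 0% = complete reaction with DMSO and 100% = background rate lacking mevalonate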
Diaph act CS: compounds boosting diaphorase resazurin reduction – biochemical, uHTS, resorufin fluorescence, counter-screen for diaphorase-coupled primary assays, primary screen. activation factor at 20 µM. AID 1229, 2008. 0.005% of 190,000 active. Diaphorase/resazurin coupled assay, 16 min; hits give high values; 1 = vehicle wells, 0 = NADH-free wells;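 active means diaphorase activity raised at least twofold by the compound at 20 µM; inactive means activation factor below 2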
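Measured by – red resorufin fluorescence at 544/590 nm excitation/emission · Test system – Clostridium kluyveri diaphorase, purified enzyme · Incubation – reaction time 16 min, room temperature · Buffer or medium – 50 mM HEPES pH 7.4 with 4.542 mM MgCl2, 0.005% Tween 20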
p47phox inh: p47phox/p22phox peptide binding inhibitors, primary screen, biochemical, uHTS, NADPH oxidase regulatory subunit | Neutrophil cytosol factor 1 (Homo sapiens), P14598 | fluorescence polarization, 2 h | inhibition, % at 24.7 µM | 0.53% of 220,000 active;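 active means inhibition above about 30%, limit read from the data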;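 further: 0% = p47phox with labelled peptide and 100% = labelled peptide alone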
Target sequence (P14598 whole entry, looked up): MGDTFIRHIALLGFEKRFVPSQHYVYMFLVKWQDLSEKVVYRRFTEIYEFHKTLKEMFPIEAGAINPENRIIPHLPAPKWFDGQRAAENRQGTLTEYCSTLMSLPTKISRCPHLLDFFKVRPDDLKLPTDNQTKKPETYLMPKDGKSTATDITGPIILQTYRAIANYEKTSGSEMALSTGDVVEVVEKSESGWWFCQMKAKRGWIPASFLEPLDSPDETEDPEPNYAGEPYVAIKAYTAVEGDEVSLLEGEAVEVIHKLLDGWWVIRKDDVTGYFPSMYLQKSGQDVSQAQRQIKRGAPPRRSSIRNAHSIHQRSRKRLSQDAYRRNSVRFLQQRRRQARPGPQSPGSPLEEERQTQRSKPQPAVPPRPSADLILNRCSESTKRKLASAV
Numbers without * were called inactive; . = not tested or not shown. Most compounds without a hit are left out; they make up all but 1.6% or so of the library.

SMILES	ABCB1 block	ABCG2 inh	Diaphorase inh	HMGR II inh	Diaph act CS	p47phox inh
CCCCCCCCCCCCCCCC[n+]1cccc(C(=O)N(CC)CC)c1	1	1	-95	-4	2*	108*
CCOc1ccc(/C=N/n2cc(-c3ccccc3)[nH]c2=S)cc1	-1	-4	36	11*	0.6	2
C1CCC(C(CC2CCCCN2)C2CCCCC2)CC1 (stereo unspecified)	1	0	0	10*	1	-6
O=C(NNC(=O)c1cc(O)c(O)c(O)c1)NC1CCCCC1	0	1	50*	0	0.5	-4
CCC(C)(C)NC(=O)C(c1ccc(O)cc1)N(CCOC)C(=O)CCC(=O)Nc1nccs1 (stereo unspecified)	.	.	.	.	.	-3
O=C(CCn1c(=O)oc2ccccc21)N(Cc1ccccc1)c1ccccc1	2	3	69*	0	0.3	-10
Cc1ccccc1/C=N/Nc1ccnc2cc(Cl)ccc12	-1	34	-5	-3	1	-1
O=c1cc(O)c2sc(Nc3ccc(F)cc3)nc2[nH]1	-1	-3	78*	-5	0.2	-25
COc1cccc(/C(N)=N/OC(=O)Cc2ccccc2[N+](=O)[O-])c1	3	80	8	0	0.9	-1
Cc1cccc(NC(=O)N2CCC(n3nnc4cc(C)ccc43)CC2)c1	1	1	79*	1	0.2	4
CCC1(CC)C(=O)NC(=O)NC1=Nc1cccc(OC)c1	0	4	0	7	1	-18
Cc1cc(C(F)(F)F)nc(SCc2ccc(C(=O)O)o2)n1	1	3	7	0	0.9	-27
COc1ccc(CC2(CO)CCN(Cc3cnn(-c4ccccc4)c3)CC2)cc1	6	10	17	-4	0.8	-1
COc1ccc2nc(N=Nc3c(O)ccc4ccccc34)sc2c1	-1	-5	4	-3	1	34*
N#CC1=C2SCN(c3ccccc3)CN2C(=O)CC1c1ccccc1Cl (stereo unspecified)	-1	-2	34	-6	0.7	13
Cc1ccc(-c2nc(NCC3CCCO3)sc2C)cc1 (stereo unspecified)	0	0	12	12*	0.9	-13
C=CCn1c(SCC(=O)c2[nH]c(C)c(C(C)=O)c2C)nnc1-c1ccncc1	0	1	2	-1	1	-8
O=C(Nc1cccc(F)c1)c1sc(Cl)nc1-c1ccccc1	0	5	8	-3	0.9	-7
CCCCCc1ccc(C(=O)CCCC)c(=S)[nH]1	-2	-1	57*	5	0.4	-14
Cc1ccc(C(=O)COC(=O)c2ccc3c(c2)C(=O)N(c2cccc4ncccc24)C3=O)cc1C	0	0	-27	5	1.3	73*
CN(c1cccc(NS(=O)(=O)c2ccccc2)c1)S(C)(=O)=O	0	0	17	-7	0.8	-4
CCOC(=O)c1ccc(CC(=O)c2ccc(O)c(O)c2O)o1	-2	-4	76*	2	0.2	6
O=C(O)c1cc(-c2ccco2)nc2ccc(Br)cc12	0	-2	65*	-5	0.3	-5
CCOc1ccc(Nc2nc(Cl)nc(NCCO)n2)cc1	0	15	14	4	0.9	-17
CCOC(=O)c1cc(C(=O)OCC)c(=O)[nH]c1C	-1	-1	-15	-2	1.2	-3
SMILES	ABCB1 block	ABCG2 inh	Diaphorase inh	HMGR II inh	Diaph act CS	p47phox inh
COc1ccc(/C=C2\SC(=S)N(c3cccnc3)C2=O)cc1	.	.	.	.	.	2
CNCc1ccccc1Sc1ccc(O)c(O)c1	1	10	63*	3	0.4	-5
O=C1C(=O)c2c(C(=O)c3ccccc3)coc2-c2ccccc21	0	11	62*	-2	0.4	-12
COc1ccc(Cn2c(S(=O)(=O)CC(N)=O)nc3ccccc32)cc1[N+](=O)[O-]	1	1	18	2	0.8	8
Cc1cc(=O)[nH]c(Nc2cccc(C(F)(F)F)c2)n1	0	-1	-6	-4	1.1	4
Cc1oc(-c2ccoc2)nc1CN(Cc1ccccc1)CC1CC1	0	-1	15	2	0.8	-13
CCCc1n(CC(O)COCC2CC=CCC2)c2ccccc2[n+]1C (stereo unspecified)	1	2	.	-5	.	-1
C=CCc1cccc2cc(C(=O)Nc3ccccc3C(=O)O)c(=O)oc12	0	-1	93*	-6	0.1	-21
CCOC(=O)c1nnn(-c2nonc2N)c1-c1ccccc1	0	2	8	1	0.9	-9
CS(=O)(=O)Nc1ccccc1C(=O)O	0	0	6	-2	0.9	-6
CCn1c(SCC(=O)N2CCc3ccccc32)nnc1-c1c[nH]c2ccccc12	0	2	12	1	0.9	-7
Cc1cc2nn(-c3cccc4ccccc34)nc2cc1N	0	0	78*	3	0.2	-12
O=C(Oc1ccccc1O)c1cccc2ccccc12	0	0	36	18*	0.6	-5
CC(=O)OCCCNc1cc(Sc2ccc(C)cc2)c2nonc2c1[N+](=O)[O-]	0	1	34	-1	0.7	-11
CCOc1cc(CNc2ccc(N3CCCC3)cc2)cc(Cl)c1OC	1	4	68*	-5	0.3	-2
COc1ccc(/C=N/NC(=O)c2nn(-c3ccccc3)c(=O)c3c(N)scc23)cc1	0	0	57*	0	0.4	-4
Cc1ccc(P(=O)(O)c2ccc(C)cc2)cc1	0	2	6	-1	0.9	65*
COc1ccc(C)cc1NC(=S)NC(C)c1ccc(OC)c(OC)c1 (stereo unspecified)	2	6	4	-4	1	.
CCOC(=O)/C(C(=O)Nc1ccccc1Cl)=C1/NC(C)(C)Cc2ccccc21	0	3	14	4	0.9	-11
CCCOC(=O)c1cccc(NC(=O)COc2ccc([N+](=O)[O-])cc2)c1	63*	9	20	-1	0.8	-7
CN(C)c1cccc2c(/C=N/O)ccc(N(C)C)c12	0	1	22	1	0.8	3
O=C(c1cc(Cl)ccc1Cl)N1CCN(c2ccccn2)CC1	1	3	11	-9	0.9	-10
COc1cc(C(=O)NNC(=S)NC(=O)c2ccc(Cl)cc2)cc(OC)c1OC	5	2	61*	-3	0.4	-15
